Compound activity: PubChem, several laboratories
Most compounds without a hit are left out; they make up all but 3.4% or so of the library.
MEKK2 WT-MEK5: raises or lowers MEK5 binding to wildtype human MEKK2 PB1 domain | bead flow cytometry, Alexa488-MEK5 binding to MEKK2 WT; actives lie on both sides | binding response (% of control), % at 10 µM | hit rate 1.1% among 290,000 | AID 1531; in the data active = binding response below about 67% or above about 130%
IMP-1 inhibitor: inhibitors of Pseudomonas aeruginosa IMP-1 metallo-beta-lactamase | purified IMP-1, nitrocefin hydrolysis, epi-absorbance fluorescence | inhibition, % at 5.6 µM | hit rate 0.45% among 290,000 | AID 1556;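 active = inhibition above the mean plus 3 SD of all compounds in the same screening run, cut at about 4.5% in these data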;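 note: 0% = IMP-1 with DMSO and 100% = DMSO wells lacking enzyme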
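assay system = purified recombinant IMP-1 metallo-beta-lactamase enzyme | schedule = 15 min preincubation plus 25 min reaction at 25 °C | signal = Epi-absorbance fluorescence, 480 nm excitation, 530 nm emission | read-out basis = percent inhibition from optical density relative to buffer-blank wells | controls = IMP-1 with DMSO as 0%, enzyme-free DMSO as 100%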
VIM-2 inh: blocks Pseudomonas aeruginosa VIM-2 metallo-beta-lactamase | purified VIM-2, nitrocefin hydrolysis, epi-absorbance fluorescence | inhibition, % at 5.6 µM | hit rate 0.89% among 290,000 | AID 1527;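 active = inhibition above the mean of all tested compounds plus 3 SD, cutoff set per screening run, cut at about 7.5% in these data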;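 note: red hydrolysis product quenches plate fluorescence so inhibitors raise well fluorescence; 0% = enzyme with DMSO and 100% = DMSO without enzyme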
MEKK2mut PB1 HTS: signal of MEK5 binding to mutant human MEKK2 PB1 domain | bead flow cytometry, Alexa488-MEK5 binding to MEKK2 mutant | percent response, % at 10 µM | hit rate 0.35% among 290,000; in the data active = percent response above about 24%, passing the limit was not always enough
MEKK3 PB1 HTS: modulators (inhibitors or enhancers) of MEK5 binding to human MEKK3 PB1 domain; binding response (% of control), % at 10 µM; bead-based flow cytometry, Alexa488-MEK5 binding to MEKK3; actives lie on both sides; 0 = blocked by unlabeled MEK5, 100 = vehicle; hit rate 1.4% among 290,000;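 active = binding response more than 3 SD above or below the average of its plate-row segment, actives on both sides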;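 note: Alexa488 bead fluorescence after subtracting the streptavidin-only scavenger bead signal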
Target sequence (Q99759 whole entry, looked up, the tested form may be a part): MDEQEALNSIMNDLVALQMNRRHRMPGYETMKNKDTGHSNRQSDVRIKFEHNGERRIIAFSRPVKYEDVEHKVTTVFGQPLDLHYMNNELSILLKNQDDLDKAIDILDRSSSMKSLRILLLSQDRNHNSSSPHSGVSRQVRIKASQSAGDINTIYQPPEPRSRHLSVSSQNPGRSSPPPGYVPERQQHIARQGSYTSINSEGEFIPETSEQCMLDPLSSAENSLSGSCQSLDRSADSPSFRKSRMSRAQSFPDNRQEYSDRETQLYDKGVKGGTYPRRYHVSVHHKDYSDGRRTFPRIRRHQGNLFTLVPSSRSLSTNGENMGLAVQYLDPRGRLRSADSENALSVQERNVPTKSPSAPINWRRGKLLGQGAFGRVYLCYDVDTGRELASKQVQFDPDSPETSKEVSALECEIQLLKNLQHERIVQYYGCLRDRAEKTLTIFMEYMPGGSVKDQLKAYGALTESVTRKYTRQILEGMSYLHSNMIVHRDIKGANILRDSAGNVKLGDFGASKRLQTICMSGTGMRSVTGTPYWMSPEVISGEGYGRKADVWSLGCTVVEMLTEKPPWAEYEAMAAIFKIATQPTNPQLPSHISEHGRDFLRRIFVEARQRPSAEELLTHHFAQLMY
MEKK2wt confirm: raises or lowers MEK5 binding to wildtype human MEKK2, retest. shares compounds with MEKK3 PB1 HTS. bead flow cytometry, Alexa488-MEK5 binding to MEKK2 WT; actives lie on both sides. hit rate 2.4% among 5,900. binding response (% of control), % at 10 µM; in the data active = binding response below about 16% or above about 210%; inactive = in between
MEKK2mut confirm: signal of MEK5 binding to mutant human MEKK2, retest. AID 1893. bead flow cytometry, Alexa488-MEK5 binding to MEKK2 mutant. hit rate 2% among 5,900. shares compounds with MEKK3 PB1 HTS. percent response, % at 10 µM; in the data active = percent response mostly above about 71%, no sharp cut-off; inactive = mostly below about 38%;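 note: higher means compound restores mutant binding toward wildtype level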
MEKK3 confirm: confirmation of inhibitors of MEK5 binding to human MEKK3; shares compounds with MEKK3 PB1 HTS; bead flow cytometry, Alexa488-MEK5 binding to MEKK3; stronger effect = lower value; binding response (% of control), % at 10 µM; hit rate 1.8% among 5,900;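 active = binding response below 72% of control, or above a set upper limit, though filed actives all read lower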;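 note: 100% = DMSO only wells and 0% = binding blocked by excess unlabeled MEK5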
* marks the source's active call; other numbers are inactive results; nt = not tested or not shown; ! = repeats disagree; [ ] = another dose, or the depositor's remark.

SMILES	MEKK2 WT-MEK5	IMP-1 inhibitor	VIM-2 inh	MEKK2mut PB1 HTS	MEKK3 PB1 HTS	MEKK2wt confirm	MEKK2mut confirm	MEKK3 confirm
O=c1oc2ccccc2c(Nc2ccc3ncccc3c2)c1[N+](=O)[O-]	109	-5	0	1	147*	97	-3	99
Cc1[nH]c2ccccc2c1/C=C(\C#N)C(=O)NCc1ccccc1	15*	-1	-3	134*	108	106	4	101
NC(=S)N/N=C/c1cccc(O)c1O	103	-2	-3	2	103	nt	nt	nt
CCn1c(O)c(N=NC(=O)Cc2csc(N3CCOCC3)n2)c2ccccc21	100	-3	6	-5	101	nt	nt	nt
O=C1CSC(c2cccnc2)N1C1CCCCC1 (configuration not stated)	104	-3	-1	0	101	nt	nt	nt
COc1cc(/C=N/N2CCOCC2)ccc1OC(=O)c1ccco1	52	-1	-3	-17	49*[inhibitor]	95	-7	98
CCOC(=O)CC1C(=O)NCCN1C(=O)c1ccc(C)cc1 (configuration not stated)	98	-3	-3	-2	94	nt	nt	nt
S=C(NCCCN1CCOCC1)Nc1ccc(Cl)c(Cl)c1	109	-1	-3	0	63*[inhibitor]	89	-9	79
CC(=O)c1oc2ccccc2c1NC(=O)CN1CCCCC1	3.0*[inhibitor]	-2	-1	-2	4.0*[inhibitor]	105	6	105
COc1ccc(/C=N/NC(=O)c2cccc([N+](=O)[O-])c2)c2ccccc12	98	-2	0	0	101	nt	nt	nt
Cc1ccc(Cn2c(=N)n(CC(O)COc3ccccc3)c3ccccc32)cc1 (configuration not stated)	134*	-2	-4	13	109	131	17	105
O=C(CSc1n[nH]c(=O)[nH]c1=O)NC1CCCCC1	84	-1	0	-15	92	nt	nt	nt
COc1ccc(OC)c(C2C=C(c3ccc(C)c(C)c3)Nc3nnnn32)c1 (configuration not stated)	0.0*[inhibitor]	nt	nt	-47	1.0*[inhibitor]	96	1	104
O=[N+]([O-])c1nn(-c2ccccc2)[n+]([O-])c1N1CCN(c2ccccc2F)CC1	101	-4	-2	-1	100	nt	nt	nt
Cc1cc(C)n(CC(C)NC(=O)c2cc(COc3c(F)cccc3F)on2)n1 (configuration not stated)	105	-1	-2	7	104	nt	nt	nt
COCCCNC(=O)CN(Cc1ccccc1)S(=O)(=O)c1ccccc1	108	-2	-3	27*	103	104	2	102
O=S1(=O)CC(O)C(NCc2ccco2)C1 (configuration not stated)	81	-2	-2	-4	75*[inhibitor]	102	3	106
Cc1ccc(-c2nc3sc4c(c3c(=O)n2N)CCCC4)cc1	66	-6	-1	-28	56*[inhibitor]	106	-2	99
Cc1ccc(NC(=O)CCC(=O)N2CCOc3ccccc32)c(Cl)c1	99	-2	-1	1	102	nt	nt	nt
CNc1c(N)c(=O)oc2ccccc12	90	1	0	-11	81	nt	nt	nt
O=C(COc1ccccc1[N+](=O)[O-])N/N=C/c1ccc(O)cc1	102	-2	-2	0	136*	103	1	105
CCSc1nc2c([nH]c3ccccc32)c(=O)n1C	103	-3	-2	1	101	nt	nt	nt
CCCCC(=O)N(c1ccc(C(=O)O)cc1)c1nc(-c2ccc(Cl)cc2)c(CC)s1	3.0*[inhibitor]	-3	-3	-60	3.0*[inhibitor]	93	-7	104
O=c1[nH]c(SCc2ccc(Cl)cc2)nc2ccccc12	101	-1	-2	2	103	nt	nt	nt
O=C(O)c1cccc(C(=O)O)c1Br	152*	-1	-1	11	109	104	6	98
SMILES	MEKK2 WT-MEK5	IMP-1 inhibitor	VIM-2 inh	MEKK2mut PB1 HTS	MEKK3 PB1 HTS	MEKK2wt confirm	MEKK2mut confirm	MEKK3 confirm
Cn1ccnc1SCC(=O)N1CCN(S(=O)(=O)c2ccccc2)CC1	4.0*[inhibitor]	-2	-3	2	4.0*[inhibitor]	99	7	102
COC(=O)c1ccc(S(=O)(=O)N2CCCN(Cc3cccc(Br)c3F)CC2)n1C	53*[inhibitor]	-4	-3	-38	73*[inhibitor]	95	-4	98
Cc1ccc(N2C(=O)C3C(C2=O)N2CCCN2C3c2ccccc2)cc1C (configuration not stated)	99	-2	-2	0	101	nt	nt	nt
CN(CCCN1c2ccccc2CCc2ccccc21)CC(=O)c1ccc(Cl)cc1	165*	nt	nt	18	107	130	16	96
NC(=O)NC(=O)Nc1ccccc1Cl	125	-7	-4	7	130*	101	-3	95
O=C(CSCc1ccccc1)N1CCN(c2ccc(F)cc2)CC1	97	-1	1	-2	100	nt	nt	nt
O=C(NCCC1=CCCCC1)C(=O)c1c[nH]c2ccccc12	106	-1	1	1	133*	96	-12	99
CCS(=O)(=O)c1ccc(O)c(NC(=O)COc2ccc(C)cc2)c1	106	-3	0	0	154*	109	7	101
O=C(N/N=C/c1cn(-c2ccccc2)nc1-c1cccnc1)c1ccccc1	91	-1	0	-8	100	nt	nt	nt
Cc1ccccc1OCCn1cc(/C=C(\C#N)C(=O)NCc2ccco2)c2ccccc21	67	-1	-3	-2	75*[inhibitor]	101	-2	103
Cc1nn2c(N)csc2nc1=O	69*[inhibitor]	-2	-3	-6	62*[inhibitor]	59	-24	51*
Cn1nc(C(=O)NCCN2CCOCC2)c2ccccc2c1=O	103	-1	-5	5	98	nt	nt	nt
CNc1ccc(Br)cc(C(=O)/C=C/c2ccc(OC)cc2OC)c1=O	80	0	-2	-2	101	nt	nt	nt
Cc1cc(Nc2ccc(F)c(Cl)c2)n2ncnc2n1	106	-3	2	8	107	nt	nt	nt
COc1ccc(CNC(=O)C2CC(c3cccc(OC)c3)=NO2)cc1 (configuration not stated)	89	-3	-1	-4	82*[inhibitor]	103	0	102
COC(=O)c1cc(NC(=O)c2ccccc2F)cc(C(=O)OC)c1	109	-1	-2	0	113	nt	nt	nt
